Active and inactive are the calls of the source. The calls are words filed in the database; no cut-off is given here.
Columns and labels:
[1] = Terminal half life in C57BL/6 mouse at 20 mg/kg, sc administered as single dose measured upto 24 hrs by LC-MS/MS analysis; type: ADME, organism-based; details: in vivo, read-out: beta t1/2 (converted)
Outline: (§1)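 Male C57BL/6 mice, single dose: IV 5 mg/kg in 85% saline/10% Solutol HS15/5% DMSO; SC 20 mg/kg in same vehicle; PO 20 mg/kg in 1% methylcellulose in water. About 110 µL blood taken into K2EDTA by retro-orbital puncture (terminal bleed by cardiac puncture under isoflurane) at 0.033–24 h. Plasma spun at 2000 g, 5 min, 4 °C, stored near −70 °C; n = 3 per route.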

[2] = Clearance in C57BL/6 mouse at 5 mg/kg, iv administered as single dose measured upto 24 hrs by LC-MS/MS analysis; type: ADME, organism-based; details: in vivo; outline: as §1
[3] = target: PCSK9/LDLR (Homo sapiens, UniProt Q8NBP7); test: Inhibition of recombinant human His-tagged PCSK9 interaction with recombinant LDLR AB domain (unknown origin) measured after 3 hrs by horseradish peroxidase-coupled TMB substrate based spectrophotometry; type: protein assay
Outline: (§2)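 ELISA plates pre-coated with LDLR-EGF-AB domain. Compounds serially diluted from 10 mM DMSO stocks in reaction buffer, with 7 ng His-tagged human PCSK9 added, 3 h at room temperature with shaking. Binding detected with biotinylated anti-His antibody (1 h), then HRP-streptavidin (20 min), then substrate (15 min); absorbance read at 450/540 nm. IC50 taken from the % inhibition curve.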

[4] = Clearance in CD1 mouse at 0.4 mg/kg, iv administered as cassette dose measured upto 24 hrs by LC-MS/MS analysis; type: ADME, organism-based; details: in vivo
Outline: (§3)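 Male CD1 mice (second cassette 28–29 g, 7–8 weeks) given one IV 5-in-1 cassette at 0.4 mg/kg per compound in 5% DMAC/5% Solutol HS15/90% saline. Blood (~20 µL) into K2EDTA from the facial vein at 0.083–24 h, terminal bleed by cardiac puncture under isoflurane. Blood diluted with deionised water, stored at −80 °C, analysed by positive-ESI mass spectrometry.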

[5] = Oral bioavailability in C57BL/6 mouse at 20 mg/kg administered as single dose measured upto 24 hrs by LC-MS/MS analysis; type: ADME, organism-based; details: in vivo; outline: as §1
[6] = Volume of distribution at steady state in CD1 mouse at 0.4 mg/kg, iv administered as cassette dose measured upto 24 hrs by LC-MS/MS analysis; type: ADME, organism-based; details: in vivo, read-out: Vdss; outline: as §3
[7] = test system: PCSK9/LDLR (Homo sapiens), Q8NBP7+P01130 [D374Y]; test: Inhibition of PCSK9 D374Y mutant (unknown origin) and LDLR protein-protein interaction in human HepG2 cells assessed as increase in Bodipy FL-labelled LDL uptake preincubated for 16 hrs followed by Bodipy FL-labelled LDL addition and measured after 4 hrs by fluorescence assay; type: cell-based
Outline: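 HepG2 cells seeded at 2 × 10^5 cells/mL and attached overnight, then incubated 16 h with PCSK9-D374Y (2 μg/mL) plus compound (0.1 or 1 µM). Medium replaced with 10 μg/mL Bodipy FL LDL for 4 h. Cells washed with warm PBS; fluorescence read at ex 485/em 530 nm. Mean ± S.D.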

[8] = AUCinfinity in C57BL/6 mouse at 5 mg/kg, iv administered as single dose measured upto 24 hrs by LC-MS/MS analysis; type: ADME, organism-based; design: dose 5 mg/kg, route intravenous, time infinity; details: in vivo; outline: as §1
[9] = test system: Mus musculus; test: Effect on total triglyceride level in C57BL/6 mouse at 3.28 to 16.4 mg/kg/day, sc administered daily for 14 days and measured on day 15 by colorimetric method; type: ADME, organism-based; details: in vivo, 336 h
Outline: (§4)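 Female C57BL/6 wild-type or PCSK9−/− mice (8–16 weeks), acclimatised 7 days, 5 per group, dosed SC daily for 14 days at 3.28 or 16.4 mg/kg/day in 5% DMSO/95% saline, or vehicle alone. Blood taken into EDTA on days 0, 5, 10 and 15; plasma from 2500 g spin, stored at −20 °C. Total cholesterol and triglycerides read by colorimetric kits, PCSK9 by mouse ELISA; unpaired two-tailed t test against vehicle.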

[10] = target: Proprotein convertase subtilisin/kexin type 9 (Homo sapiens) (UniProt Q8NBP7); test: Binding affinity to biotinylated recombinant human PCSK9 at 0.8 to 1.6 uM incubated for 2 mins followed by further incubation for 10 mins by biolayer interferometry
Outline: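 Biolayer interferometry: biotinylated PCSK9 (27 µg/mL) loaded onto a Super Streptavidin biosensor and blocked with biocytin. Compound (0.2–25.6 µM) associated for 2 min, then dissociated for 10 min. Background signal subtracted to remove non-specific binding.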

[11] = target: Mast/stem cell growth factor receptor Kit (Homo sapiens, UniProt P10721); test: Inhibition of recombinant human N-terminal GST-tagged c-Kit (544 to end residues) expressed in baculovirus infected Sf21 insect cells using FAM-labelled P22 peptide as substrate preincubated for 10 mins followed by substrate addition and measured after 1 hr in presence of ATP by fluorescence assay
[12] = test system: Mus musculus; test: Up regulation of PCSK9 expression in C57BL/6 mouse at 16.4 mg/kg/day, sc administered daily for 10 days measured post last dose by ELISA; type: functional, organism-based; details: in the assay text read “for 14 days” for “for 10 days”; outline: as §4
[13] = Tmax in C57BL/6 mouse at 20 mg/kg, sc administered as single dose measured upto 24 hrs by LC-MS/MS analysis; type: ADME, organism-based; details: in vivo; outline: as §1
[14] = Tmax in C57BL/6 mouse at 20 mg/kg, po administered as single dose measured upto 24 hrs by LC-MS/MS analysis; type: ADME, organism-based; details: in vivo; outline: as §1
[15] = AUClast in C57BL/6 mouse at 20 mg/kg, sc administered as single dose measured upto 24 hrs by LC-MS/MS analysis; type: ADME, organism-based; design: dose 20 mg/kg, time < 24 hr, route subcutaneous; details: in vivo; outline: as §1
[16] = Bioavailability in C57BL/6 mouse at 20 mg/kg, sc administered as single dose measured upto 24 hrs by LC-MS/MS analysis; type: ADME, organism-based; details: in vivo; outline: as §1
[17] = Terminal half life in CD1 mouse at 0.4 mg/kg, iv administered as cassette dose measured upto 24 hrs by LC-MS/MS analysis; type: ADME, organism-based; details: in vivo, read-out: beta t1/2 (converted); outline: as §3
[18] = AUCinfinity in CD1 mouse at 0.4 mg/kg, iv administered as cassette dose measured upto 24 hrs by LC-MS/MS analysis; type: ADME, organism-based; design: dose 0.4 mg/kg, route intravenous, time infinity; details: in vivo; outline: as §3
[19] = target: PCSK9/LDLR (Homo sapiens) (UniProt Q8NBP7+P01130); test: Inhibition of recombinant human His-tagged PCSK9 interaction with recombinant LDLR AB domain (unknown origin) at higher concentration measured after 3 hrs by horseradish peroxidase-coupled TMB substrate based spectrophotometry relative to control; type: protein assay; outline: as §2
[20] = test system: Mus musculus; test: Antihyperlipidemic activity in C57BL/6 mouse assessed as decrease in total cholesterol level at 16.4 mg/kg/day, sc administered daily for 14 days and measured on day 15 by colorimetric method relative to control; type: functional; design: scale not given: the % may be the effect or the level left; outline: as §4
[21] = Terminal half life in C57BL/6 mouse at 5 mg/kg, iv administered as single dose measured upto 24 hrs by LC-MS/MS analysis; type: ADME, organism-based; details: in vivo, read-out: beta t1/2 (converted); outline: as §1
[22] = Plasma concentration in C57BL/6 mouse at 20 mg/kg, sc administered as single dose measured after 24 hrs by LC-MS/MS analysis; type: ADME, organism-based; outline: as §1
[23] = Mean residence time ( 0 to infinity) in C57BL/6 mouse at 5 mg/kg, iv administered as single dose measured upto 24 hrs by LC-MS/MS analysis; type: ADME, organism-based; details: in vivo; outline: as §1

Sequence of Proprotein convertase subtilisin/kexin type 9 (Homo sapiens) (Q8NBP7 31-152 limits assumed): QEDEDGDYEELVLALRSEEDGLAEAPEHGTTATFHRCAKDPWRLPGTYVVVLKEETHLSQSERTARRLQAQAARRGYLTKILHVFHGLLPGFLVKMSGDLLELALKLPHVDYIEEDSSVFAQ
Sequence of Proprotein convertase subtilisin/kexin type 9 (Homo sapiens) (Q8NBP7 153-692 limits assumed): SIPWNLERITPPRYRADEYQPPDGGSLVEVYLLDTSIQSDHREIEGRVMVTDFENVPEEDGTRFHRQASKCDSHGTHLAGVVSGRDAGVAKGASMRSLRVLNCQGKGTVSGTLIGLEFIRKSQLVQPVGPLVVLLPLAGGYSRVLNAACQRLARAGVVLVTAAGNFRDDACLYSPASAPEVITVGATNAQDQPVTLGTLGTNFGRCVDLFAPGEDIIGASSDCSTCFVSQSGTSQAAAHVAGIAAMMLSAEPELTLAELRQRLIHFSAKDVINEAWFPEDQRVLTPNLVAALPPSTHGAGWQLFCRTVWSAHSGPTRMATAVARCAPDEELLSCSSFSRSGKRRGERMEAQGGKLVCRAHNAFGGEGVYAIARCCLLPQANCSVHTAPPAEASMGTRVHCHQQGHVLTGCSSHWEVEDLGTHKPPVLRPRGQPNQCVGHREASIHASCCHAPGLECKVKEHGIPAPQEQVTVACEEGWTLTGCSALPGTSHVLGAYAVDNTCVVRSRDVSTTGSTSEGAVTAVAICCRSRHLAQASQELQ
Sequence of PCSK9/LDLR (Q8NBP7 31-152 limits assumed): as the sequence (Q8NBP7 31-152 limits assumed) above
Sequence of PCSK9/LDLR (Q8NBP7 153-692 limits assumed): as the sequence (Q8NBP7 153-692 limits assumed) above
Sequence of PCSK9/LDLR (P01130 22-860 partner limits assumed): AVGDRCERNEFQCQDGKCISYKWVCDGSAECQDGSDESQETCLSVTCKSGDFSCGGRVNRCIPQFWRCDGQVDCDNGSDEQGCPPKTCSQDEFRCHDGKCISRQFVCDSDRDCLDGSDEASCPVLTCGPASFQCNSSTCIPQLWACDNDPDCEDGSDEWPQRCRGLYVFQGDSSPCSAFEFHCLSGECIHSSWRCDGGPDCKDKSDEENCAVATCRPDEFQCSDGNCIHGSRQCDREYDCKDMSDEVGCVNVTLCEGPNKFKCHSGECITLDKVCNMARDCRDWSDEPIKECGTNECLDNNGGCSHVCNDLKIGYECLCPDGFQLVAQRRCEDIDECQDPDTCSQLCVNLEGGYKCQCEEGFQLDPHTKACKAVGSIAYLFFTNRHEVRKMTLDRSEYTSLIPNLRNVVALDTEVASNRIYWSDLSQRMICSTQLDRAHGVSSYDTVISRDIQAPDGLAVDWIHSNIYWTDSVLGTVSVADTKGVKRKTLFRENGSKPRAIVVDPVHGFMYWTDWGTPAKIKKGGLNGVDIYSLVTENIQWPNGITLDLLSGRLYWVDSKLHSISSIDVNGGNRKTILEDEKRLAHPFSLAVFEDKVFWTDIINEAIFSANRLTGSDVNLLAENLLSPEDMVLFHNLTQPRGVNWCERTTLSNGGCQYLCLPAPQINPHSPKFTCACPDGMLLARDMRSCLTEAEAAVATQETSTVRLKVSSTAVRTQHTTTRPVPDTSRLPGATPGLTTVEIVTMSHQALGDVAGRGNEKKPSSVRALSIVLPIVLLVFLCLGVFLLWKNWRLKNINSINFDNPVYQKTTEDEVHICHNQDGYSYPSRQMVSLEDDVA
Sequence of Mast/stem cell growth factor receptor Kit (P10721 whole entry): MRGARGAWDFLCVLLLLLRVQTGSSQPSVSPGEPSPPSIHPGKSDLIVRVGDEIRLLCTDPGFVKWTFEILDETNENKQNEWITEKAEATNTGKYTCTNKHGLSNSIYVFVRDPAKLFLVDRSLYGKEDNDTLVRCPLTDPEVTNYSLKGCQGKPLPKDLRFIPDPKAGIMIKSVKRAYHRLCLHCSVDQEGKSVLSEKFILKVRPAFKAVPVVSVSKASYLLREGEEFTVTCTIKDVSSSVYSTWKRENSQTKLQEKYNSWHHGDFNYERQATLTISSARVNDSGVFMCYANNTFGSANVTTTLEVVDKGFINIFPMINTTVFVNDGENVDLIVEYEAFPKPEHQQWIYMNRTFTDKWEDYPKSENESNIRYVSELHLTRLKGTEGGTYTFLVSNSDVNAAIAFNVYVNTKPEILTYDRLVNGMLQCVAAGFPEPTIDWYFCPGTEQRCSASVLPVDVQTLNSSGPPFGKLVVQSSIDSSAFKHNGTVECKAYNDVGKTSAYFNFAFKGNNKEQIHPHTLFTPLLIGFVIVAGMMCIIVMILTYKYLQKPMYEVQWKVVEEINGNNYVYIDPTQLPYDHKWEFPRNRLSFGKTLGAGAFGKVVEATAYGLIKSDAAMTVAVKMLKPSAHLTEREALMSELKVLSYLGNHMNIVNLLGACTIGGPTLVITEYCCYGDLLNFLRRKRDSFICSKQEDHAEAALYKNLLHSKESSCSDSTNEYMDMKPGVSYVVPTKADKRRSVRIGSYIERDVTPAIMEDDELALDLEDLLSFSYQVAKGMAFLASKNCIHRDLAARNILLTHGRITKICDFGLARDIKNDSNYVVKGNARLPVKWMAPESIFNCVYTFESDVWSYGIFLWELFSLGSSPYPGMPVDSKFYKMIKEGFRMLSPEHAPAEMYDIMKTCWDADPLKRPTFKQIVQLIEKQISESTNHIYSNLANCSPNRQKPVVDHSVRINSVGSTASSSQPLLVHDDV
Sequence of PCSK9/LDLR (Homo sapiens) (P01130 22-860 partner limits assumed): as the sequence (P01130 22-860 partner limits assumed) above
Sequence of PCSK9/LDLR (Homo sapiens) (Q8NBP7 31-152 limits assumed): as the sequence (Q8NBP7 31-152 limits assumed) above
Sequence of PCSK9/LDLR (Homo sapiens) (Q8NBP7 153-692 limits assumed): as the sequence (Q8NBP7 153-692 limits assumed) above

Compound: Cc1cn(-c2cc(CN3CCC[C@H](N)C3)cc(NC(=O)c3ccc(C)c(Oc4ccccc4)c3)c2)cn1
- half-life [1]: 5.47 h
- clearance [2]: 18.2 mL/min/kg
- IC50 [3]: 537 nM
- clearance [4]: 5 mL/min/kg
- bioavailability [5]: 0.527%
- Vd [6]: 9.13 L/kg
- inhibition [7]: Dose-dependent effect
- AUC(0-inf) [8]: 4600 ng·h/mL
- Activity [9]: Non-Toxic
- Activity [10]: Active
- IC50 [11]: > 10000 nM
- Activity [12]: Active
- Tmax [13]: 1 h
- Tmax [14]: 2 h
- AUC(0-t) at 24 h [15]: 16100 ng·h/mL
- bioavailability [16]: 91.3%
- half-life [17]: 25.7 h
- AUC(0-inf) [18]: 1470 ng·h/mL
- Imax [19]: 57%
- Activity [20]: 10%
- half-life [21]: 9.86 h
- concentration at 24 h [22]: 93 nM
- MRT inf [23]: 3.56 h

Reference: ChEMBL document CHEMBL4627281, “A small molecule inhibitor of PCSK9 that antagonizes LDL receptor binding via interaction with a cryptic PCSK9 binding groove” (Bioorg Med Chem, 2020)
